Source: PubChem (Broad Institute)
The list is not random: actives were taken first. Their share in the collection is about 3%.
PvdQ inh – blocks Pseudomonas aeruginosa PvdQ acylase activity. hit rate 0.063% among 340,000. inhibition, % at 10 µM. purified PvdQ acylase, fluorescence plate reader. AID 488965; in the data active = inhibition above about 30%, passing the limit was not always enough; inconclusive = no clear call, values can overlap the other calls;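 note: 0% = vehicle neutral wells and 100% = reference inhibitor wells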
N-glyco inh – N-linked glycosylation inhibition. D54 ERlucT glycosylation luciferase reporter, 24 h; percent of 100 nM tunicamycin response. reporter increase, % at 12.5 µM. hit rate 0.23% among 360,000;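 active = mean luciferase reporter signal, scaled so untreated is 0 and the glycosylation-blocking control 100, at or above a set limit in every replicate; inconclusive = mean reaches the limit but not every replicate does; inactive = mean below the limit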;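 note: luciferase carries N-glycosylation sites so blocking glycosylation raises the light; 0% = median of neutral control wells and 100% = median of 100 nM tunicamycin wells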
CaV13 ICDI inh – Disruptors of the CACNA1D IQ motif to Ca2+-dependent inactivation inhibitor domain association, primary screening, Förster resonance energy transfer in intact living …; hit rate 0.098% among 340,000; inhibition, % at 12.3 µM; HEK cells, CFP/YFP FRET ICDI-IQ, plate reader, 10 min; percent FRET-ratio fall versus neutral wells; AID 743397;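 active = mean replicate inhibition of at least 30% and at least 1% of replicates passing that level; inconclusive = only one of the two criteria is met; inactive = neither criterion is met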;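 note: 0% = median of the neutral control wells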
HSF1 activator – increases HSF-1 driven luciferase reporter signal; hit rate 1.7% among 300,000; NIH3T3-HGL HSF-1 luciferase reporter, MG132, 8 h; 100% = twice DMSO control signal; activation, % at 9 µM;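 active = mean replicate activation of at least 50% with a set share of replicates each reaching 50%; inconclusive = only one of those two conditions met; inactive = mean below 50% and too few replicates reaching it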;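 note: 0% = median of the neutral control wells and 100% = twice that signal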
T cruzi repl – T. cruzi replication inhibition | inhibition, % (test concentration not listed) | T. cruzi beta-gal in NIH3T3, luminescence, 90 h | hit rate 1.4% among 300,000 | AID 1885;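 active = mean inhibition across valid replicates above about 55%, limit read from the data; inconclusive = mean below that limit but half or more replicates reach it; inactive = mean below it, under half of replicates reach it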;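 note: signal also drops with host cell toxicity which is not excluded here; 0% = plate median of DMSO wells and 100% = zero luminescence signal; higher percent means less beta-gal luminescence so fewer parasites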
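Material: NIH/3T3 host cells with β-galactosidase reporter T. cruzi; Input: 5,000 host fibroblasts per well; Medium: DMEM, 2% fetal bovine serum; Compound: 50 nL DMSO compound solution per well; Schedule: 3 h host attachment, then at least 90 h co-culture; Detection: luminescent β-galactosidase signal after 60 min lysis.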
PfHsp90 set2 – inhibits growth of yeast expressing Plasmodium falciparum Hsp90; hit rate 0.32% among 310,000; S. cerevisiae expressing PfHsp90, BacTiter-Glo ATP, 48 h; yeast lacking PDR1 and PDR3 efflux regulators; inhibition, % at 9.4 µM;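 active = every replicate shows inhibition above about 80%, whatever the replicate mean, limit read from the data; inconclusive = mean inhibition reaches the set limit but some replicate falls short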;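 note: 0% = DMSO neutral controls and 100% = 20 µM radicicol positive controls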
* hit, by the source's call; ? = inconclusive; / = no result given; ! = repeats disagree.

SMILES	PvdQ inh	N-glyco inh	CaV13 ICDI inh	HSF1 activator	T cruzi repl	PfHsp90 set2
Cc1ccc(/C=C(\C#N)C(=O)NC(C)C)o1	9	2	-3	-16	-2	5
c1coc(-c2nc3nc4ccccc4nc3n2CC2CCCO2)c1 (stereo not given)	-8	4	-5	56*	-1	-50
Cc1nn(-c2ccccc2)c(Cl)c1/C=N/Nc1nc2ccccc2[nH]1	-6	66*	15	27	27	11
Cc1cc(C)nc(/N=C(\N)Nc2ccc(OCCC(C)C)cc2)n1	-5	48*	9	10	42	-4
COc1ccc2c(/C=C/c3cc[n+](C)cc3)c[nH]c2c1	-9	-7	-6	0	54	-2
Cc1cc(OCc2cc(C(=O)N(C)C3CCOC3)no2)cc(C)c1Cl (stereo not given)	-5	-5	-3	64*	3	-14
COc1cc(NC(=O)C2CC(c3ccccc3O)=NO2)cc(OC)c1OC (stereo not given)	/	3	-4	/	/	/
C[C@H]1COc2cc(NCCCN3CCOCC3)ccc2S(=O)(=O)N1	/	/	-7	/	/	/
O=C(Oc1ccccc1/C=C\C(=O)c1cc2ccccc2o1)c1ccccc1	-10	7	-3	366*	1	14
CC(=O)Nc1cccc(Oc2ccc([N+](=O)[O-])cc2Cl)c1	11	0	-6	23	2	5
CC(C)(O)c1cc2ccc(C#Cc3ccsc3)cc2c(=O)o1	-3	-3	-6	/	/	26
Cc1cnc(NC(=O)c2cc(S(=O)(=O)N(C)C)ccc2N2CCCC2)s1	/	98*	-6	/	/	/
O=S(=O)(c1ccccc1)N1CCCc2nc(-c3ccc(Br)cc3)ccc21	/	/	-5	/	/	/
COc1ccc(N)cc1CN1CCN(c2ncc(Cc3ccccc3)cn2)CC1	/	/	-4	/	/	/
C(=C\c1ccc2nncn2c1)/c1ccccc1	/	4	-12	/	/	/
O=C(NC1CCCCC1)OC[C@@H]1CSCCS(=O)(=O)N1	/	/	-5	/	/	/
O=C1NC(Cc2ccccc2)C(=O)N1Cc1ccccc1 (stereo not given)	-3	3	-5	/	/	-1
O=C(NC1CCCC1)c1ccc([N+](=O)[O-])s1	9	2	6	-4	72*	8
OC(COC(c1ccc(Cl)cc1)c1ccc(Cl)cc1)CN1CCc2ccccc2C1 (stereo not given)	-9	-4	-5	5	62*	-8
COc1ccc(C(=O)NCCSC2CCCCC2)cc1	21	-1	-7	51*	-12	6
O=C1C2C(C(=O)N1Cc1ccco1)C1C=CC2C12CC2 (stereo not given)	87*	1	-4	0	-3	/
O=C(CSc1c2c(nc3ccc(Cl)cc13)CCCC2)N1CCN(C(=O)c2ccco2)CC1	-6	41*	-4	/	/	1
Cc1ccc(S(=O)(=O)N2CC3=C(c4ccccc4)CC4(C)C(=O)C(C)(C)CC4=C3C2)cc1 (stereo not given)	/	/	-5	/	/	/
COc1cc(/C=c2\s/c(=C\C(=O)C(C)(C)C)[nH]c2=O)cc(OC)c1OC	-1	7	-10	15	19	-10
COc1cc(OC)cc(C(=O)Nc2cccc(C(C)=O)c2)c1	-4	7	-7	-7	-7	/
SMILES	PvdQ inh	N-glyco inh	CaV13 ICDI inh	HSF1 activator	T cruzi repl	PfHsp90 set2
C=C1SC(Nc2c(C)cccc2C)=NC12CCCCC2	15	-4	-4	0	64*	8
COC(=O)[C@]12C[C@H](CC(=O)N3CCCC3)C(=O)N(Cc3ccc4c(c3)OCO4)C1=C[C@H](COCc1ccccc1)O[C@@H]2C	/	/	-10	/	/	/
CCS(=O)(=O)c1ncc(Cl)c(C(=O)Nc2ccc(S(=O)(=O)N3CCCC(C)C3)cc2)n1 (stereo not given)	-10	-25	-3	-80	56*	-40
CCCCNc1cccc2c1S(=O)(=O)N[C@@H](CC(C)C)CO2	/	/	-6	/	/	/
Cc1cc(-c2ccc(Br)s2)nc(-n2cccc2)n1	-8	2	/	1	-11	-7
COc1ccccc1NC(=O)COc1ccccc1	1	-1	-7	-5	-17	10
COc1cc2c(cc1OC)CN(Cc1cc(=O)oc3c(C)c(C)ccc13)CC2	-6	4	-17	58*	7	-20
Cc1cc(N2CCN(C)CC2)ccc1NC(=O)c1ccc(-c2ccc(Cl)cc2)o1	13	-9	-15	3	59*	2
CO/N=C/NC(=O)c1ccc([N+](=O)[O-])c(CS(=O)(=O)c2ccc(Cl)cc2)c1	-12	0	/	-28	10	8
C[C@@H]1CN([C@@H](C)CO)S(=O)(=O)c2ccc(Br)cc2O[C@H]1CN(C)C(=O)c1ccncc1	/	1	-5	/	/	/
COc1ccccc1OCc1cc(C(=O)N2CCCC(OCc3cccnc3)C2)no1 (stereo not given)	-14	-3	-2	63*	19	-10
O=C(CN1C(=O)c2ccccc2S1(=O)=O)N1CCCCC1	-3	-5	-3	54*	-3	-19
Cc1ccc(C(=O)Cn2c(C(=O)/C=C/c3ccccc3)nc3ccccc32)cc1	-8	-5	-9	186*	15	/
CCCCNC(=O)C1(C)CCCCN1Cc1ccc(OCc2ccccc2)cc1 (stereo not given)	/	-6	-5	/	/	/
CC12CCC(O)CC1=CCC1C2CCC2(C)C1CCC21CCC(=O)O1 (stereo not given)	-4	-3	-5	-11	8	-14
O=c1oc2c(O)cccc2cc1-c1nc2ccccc2[nH]1	-2	-9	34*	42	-18	2
COCCCNCCCOc1ccc(C(C)(C)c2ccccc2)cc1	-6	-4	-6	22	58*	-8
CCCCN(C)S(=O)(=O)c1ccc(C(=O)Nc2nnc(C3=COCCO3)o2)cc1	10	4	-4	-2	-19	10
Cc1c(Cl)cccc1NC(=O)CCCn1cnc([N+](=O)[O-])n1	-11	1	-7	5	56*	-14
Cc1cccc(NC2CCCCC2NS(=O)(=O)c2ccccc2)c1 (stereo not given)	-7	1	-7	0	20	0
Cc1cc(Nc2c(C)n(C)n(-c3ccccc3)c2=O)n2c(nc3ccccc32)c1C#N	-17	-2	-1	13	-13	22
O=C1C=CC(=O)N1c1ccc2c(c1)C(NC(=O)C(F)(F)F)c1ccccc1-2 (stereo not given)	-1	-6	-6	/	/	/
CCCCc1c(-c2ccccc2OC)ncn1C(C)c1ccc(Cl)cc1 (stereo not given)	/	/	-4	/	/	/
